In ChEMBL document CHEMBL4513216, “Probing the Open Global Health Chemical Diversity Library for Multistage-Active Starting Points for Next-Generation Antimalarials” (ACS Infect Dis, 2020):

assay: Toxicity liver stage against HepG2, at 10uM; type: cell-based; parameters: test concentration 10 uM, cell line HepG2-A16-CD81EGFP; settings: human, HepG2-A16-CD81EGFP cells; read-out: INHIBITION
Procedure, shortened: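 Uninfected HepG2-A16-CD81EGFP cells, 3 × 10^3 per well, 1536-well, plated on prespotted compound at 10 μM final, parasite-free screening media added to match infected plates; puromycin 10 μM positive, DMSO 0.5% negative; run in parallel with 48 h PbLuc assay at 37 °C, 5% CO2; viability by CellTiter-Glo luminescence, normalized to controls.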

Row | SMILES | cytotoxicity at 10 µM [%]
1 | CCC(NS(C)(=O)=O)c1ccccc1OC (configuration not stated) | -43.1
2 | Cc1nc(SCC(=O)Nc2ccc(C(N)=O)cc2)c(C#N)c(C)c1C | -5.28
3 | CC1=C(c2ccc(C(C)C)cc2)S(=O)(=O)N=C1N1CCc2ccccc21 | -16.8
4 | Cc1ccsc1C1CCCCCN1Cc1cn(C)nc1C (configuration not stated) | -4.38
5 | Cc1nnc(SCC(=O)c2cc3c(cc2Cl)NC(=O)C3)s1 | 5.42
6 | O=S(=O)(Nc1cnc(N2CCOCC2)nc1)c1cccc(F)c1 | -19.2
7 | COCC(=O)Nc1ccccc1-c1ccc(=O)n(C)n1 | 4.51
8 | CC(C)CNC(=O)N1CCC2(CCCO2)C1 (configuration not stated) | 12.9
9 | CN1CCCN(C(=O)c2cc3c(s2)CCN3C(=O)c2ccccc2)CC1 | 1.05
10 | Cc1ccc(CN2Cc3ccnn3CC(COCc3cccnc3)C2)o1 (configuration not stated) | -143
11 | Cn1cnnc1SCc1cc2c(cc1Br)OCO2 | 6.44
12 | O=c1cc(-c2ccccc2)nc2n1CCCCC2 | 1.36
13 | O=C(CCSC1CCc2ccccc2NC1=O)NCCCO (configuration not stated) | -5.65
14 | Cc1cccc(C(=O)NCCCN2CCN(c3ccccc3)CC2)c1 | 7.67
15 | O=C([C@H]1CCCO1)N1CCc2ncnc(NC3CC3)c2CC1 | -12.6
16 | Cc1nn(C)c2c(=O)n(C)c(NCC3CCCO3)nc12 (configuration not stated) | 0.186
17 | O=C(c1cnn2c(-c3ccco3)ccnc12)N1CCCCCC1 | 14.4
18 | CNC(=O)c1cccc(CC2COCCN(Cc3ccsc3)C2)n1 (configuration not stated) | -0.257
19 | CC(=O)Nc1nc(C2CCN(C(=O)c3cncs3)CC2)cs1 | -8.91
20 | Cc1c[nH]nc1C1CCCCN1C(=O)CNS(C)(=O)=O (configuration not stated) | -9.19
21 | CNc1cncc(C2CCCN2Cc2ccnc(C)n2)n1 (configuration not stated) | -11.4
22 | Cc1nc2ccc(C(=O)N3CCn4c(nnc4C4CC4)C3)cc2nc1C | -3.22
23 | Cc1noc(C)c1C(=O)N1CCC(c2[nH]ncc2S(C)(=O)=O)C1 (configuration not stated) | -9.83

Row | SMILES | cytotoxicity at 10 µM [%]
24 | CCCn1cc(C(=O)N2CCOC(c3nc(-c4cccs4)no3)C2)cn1 (configuration not stated) | -4.22
25 | O=C(c1ccncc1)N1CCC(c2nc(O)cc(-c3cccnc3)n2)C1 (configuration not stated) | -0.0788
26 | COCC(=O)Nc1ccc(Oc2ccsc2C(=O)O)cc1 | 8.12
27 | Cc1ccnc(N2CCC(OCCN3CCCCC3)C2)n1 (configuration not stated) | -49.4
28 | CC(CN1CCCC1=O)NC(=O)NCc1ccccc1-n1cccn1 (configuration not stated) | 3.33
29 | O=S(=O)(NCCCn1cncn1)c1ccc2c(c1)OCCCO2 | 3.51
30 | Cc1cc(C)cc(OCCN(C)C2CCOC2=O)c1 (configuration not stated) | -143
31 | Cc1cc(NC(=O)NCc2nncn2C)ccc1OC(C)C | 6.23
32 | CN(C)C(=O)c1ccccc1NC(=O)N[C@@H]1c2ccccc2C[C@@H]1O | -43.1
33 | Cc1ccc(OCC(C)NS(=O)(=O)Cc2ccon2)cc1 (configuration not stated) | -4.84
34 | Cc1nc(CNC(=O)N2CCN(c3ccc(Cl)cn3)CC2)no1 | -13.1
35 | COC(=O)CSCc1nc(-c2ccc(Cl)cc2)no1 | 3.77
36 | COc1cccc(CC(=O)N2CCC(O)(C(F)(F)F)C2)c1 (configuration not stated) | 1.16
37 | O=C(CC1CCCC1)NCCn1nc2ccccn2c1=O | 9.97
38 | Cc1cc(N2CCN(c3nc4ccccc4cc3CO)CC2)nc(C)n1 | 7.86
39 | Cc1cc(C(N)=O)ccc1NC(=O)c1nc(N2CCCCC2)ncc1Cl | -13.9
40 | CCN1CCC(CNCc2cc(C)ccc2OC)C1 (configuration not stated) | 17.4
41 | Cc1cc(C2CCCN2C(=O)NCc2ccccn2)on1 (configuration not stated) | 1.47
42 | Cn1cc(CC2CCN(C(=O)NCCCc3ccc(O)cc3)C2)cn1 (configuration not stated) | 0.557
43 | CC(Cn1cccn1)NCC(=O)NC1(C#N)CCCCC1 (configuration not stated) | -3.6
44 | CCOC(C)c1noc(CN2CCCNCC2)n1 (configuration not stated) | 5.44
45 | CC(C)NC(=O)c1cc(Br)cc(S(=O)(=O)N2CCOCC2)c1F | 6.17
46 | CCCC1SCCN1C(=O)c1ccc(-n2ncc(C#N)c2N)cc1 (configuration not stated) | 9.15

Row | SMILES | cytotoxicity at 10 µM [%]
47 | Cc1nc(C)c(CCNC(Cc2ccncc2)C(F)(F)F)s1 (configuration not stated) | -4.96
48 | Cc1cc(C(=O)NCCN2CCCc3ccccc32)[nH]n1 | 0.868
49 | CC(C(=O)Nc1ccc2ccccc2c1)N1CCC(n2ccnc2)CC1 (configuration not stated) | -4
50 | CC(=O)Nc1nc(C(=O)NCCOc2ccc(C)cc2)cs1 | 5.35
51 | Cc1nnc2n1CCN(Cc1c(Cl)ccc3cccnc13)C2 | 8.25
52 | Cc1noc(C)c1C(=O)N1CCSc2ccc(Cl)cc21 | -108
53 | c1ccc(CC2(CNCc3ncc[nH]3)CCC2)cc1 | 0.458
54 | Cc1ccc(OCCCNC(=O)CN(C)c2ccc(C#N)cn2)cc1 | 4.01
55 | Cn1cnc2c1CCN(CCCOc1ccc(S(C)(=O)=O)cc1)C2 | 4.94
56 | Cc1cc2n(n1)CC(CNC1CCN(c3ccc(F)cc3)CC1)CN2 (configuration not stated) | -10.3
57 | O=C(NS(=O)(=O)c1ccccc1Cl)c1cccc2c1OCCO2 | -11
58 | CC(C)CN1C(=O)CO[C@@H]2CN(C(=O)C3CCOC3)C[C@H]21 (some centres not stated) | -70.3
59 | O=C(c1ccsc1)N1CCN2C[C@H](OCc3ccccn3)C[C@H]2C1 | -71.8
60 | Cn1cccc1C(=O)N1CCc2ncnc(N3CCCC3)c2CC1 | -1.31
61 | O=C(c1ccco1)N1CCC2(CC1)C(=O)NCCN2CC1CC1 | 4.3
62 | CCNc1nc(-c2cccnc2)c(-c2ccnc(N3CCCC3)n2)s1 | -5.14
63 | O=C(CCc1ccccc1F)N1CCCC(OCc2cccnc2)C1 (configuration not stated) | -5.44
64 | CN(c1ncccc1CNS(=O)(=O)N1CCOCC1)C1CCCCC1 | 6.39
65 | CCN(C(C)=O)C1CCN(c2nccc(CCC(F)(F)F)n2)C1 (configuration not stated) | -4.39
66 | CCC[C@H]1CN(Cc2cscn2)C[C@@H]1NC(=O)C1(COC)CCC1 | -5.69
67 | CCSc1ncc(-c2cc(C3CCC3)nc(N)c2C#N)cn1 | 6.67
68 | Cc1ccc(C(=O)N2CCSCC2)cc1N1CCNC1=O | -6.33
69 | CN1CCCC(CCC(=O)N2CCc3c(nc(CC4CC4)[nH]c3=O)C2)C1 (configuration not stated) | -8.61

Row | SMILES | cytotoxicity at 10 µM [%]
70 | CCc1csc(CNCC(=O)Nc2ccc(Cl)c(C)c2)n1 | 5.33
71 | CNS(=O)(=O)c1ccc(CN2CCN(Cc3ncccc3C)CC2)cc1 | 8.41
72 | CC(CCn1cccn1)Nc1ccc(-c2nccn2C)nn1 (configuration not stated) | 1.39
73 | CN1CCC(Cc2nc(-c3cnccn3)n(C3CCS(=O)(=O)C3)n2)CC1 (configuration not stated) | -2.64
74 | CC(CCc1ncnn1Cc1cccc(Cl)c1)N1CCCC1 (configuration not stated) | -3.03
75 | COC(=O)c1cccc(-c2nc(CC3CCN(C)CC3)no2)c1 | -1.6
76 | Cc1nc(N(CCC(N)=O)Cc2ccccc2)c2nc(C)oc2n1 | -3.86
77 | CN(Cc1n[nH]c2c1CCCC2)C(=O)c1cccc(CCC(C)(C)O)c1 | -3.87
78 | COc1ccccc1N1CCN(C(=O)CCCS(N)(=O)=O)C(C)C1 (configuration not stated) | 6.15
79 | COc1ncc(-c2cc(NCCN(C)C)nc3[nH]ccc23)c(OC)n1 | -20.7
80 | CCN1CCC(N[C@@H]2CC[C@@H]2NC(=O)Cc2csc(C)n2)CC1 | 1.82
81 | CN(CC1(CO)CCC1)C(=O)C1CCC(=O)N(Cc2ccc(Cl)cc2)C1 (configuration not stated) | -11.2
82 | CN(C)CCN(Cc1ccsc1)C(=O)C1=NNC(=O)CC1 | 6.62
83 | Cc1nc(O)cc(C2CCCN(Cc3c(Cl)cncc3Cl)C2)n1 (configuration not stated) | -5.4
84 | CCN1CCC(CC(=O)N2CCCCC2CCn2cccn2)CC1 (configuration not stated) | -5.02
85 | Cc1nn(C)c(C)c1CN(C)C1CCN(c2ncnc3[nH]cnc23)CC1 | -76.7
86 | O=C(NCCC1COc2ccccc2O1)c1ccc(-c2cn[nH]c2)nc1 (configuration not stated) | 4.65
87 | c1coc(-c2nc3c(c(NCc4n[nH]c5c4CCC5)n2)CCNCC3)c1 | -3.36
88 | CCc1[nH]c2c(CNC(=O)C3CCS(=O)(=O)CC3)cc(C)cc2c1C | 1.87
89 | O=C(c1ccc[nH]1)N1CCN(CC2CCOc3ccccc3C2)CC1 (configuration not stated) | 4.03
90 | CN(C)C(C(=O)N1CCC(N2CCSCC2)CC1)c1ccccc1F (configuration not stated) | 9.22
91 | Cc1nnc(N2CCOC(CN(C)C)C2)c(C#N)c1C (configuration not stated) | -9.95
92 | Cc1ccc(-c2noc(CN3CCOC(Cn4cccn4)C3)n2)cc1 (configuration not stated) | -5.98

Row | SMILES | cytotoxicity at 10 µM [%]
93 | CC(C(=O)NCCN1CCCCCC1)n1cncn1 (configuration not stated) | -1.4
94 | Cc1nn(C)c(C)c1C1CCCN1Cc1nc(-c2ccco2)no1 (configuration not stated) | -3.17
95 | O=C(Nc1cccc(N2CCCC2)c1)C1CCCN1c1nccs1 (configuration not stated) | -6.08
96 | CC(C)Cc1noc(CN2CCN(CCO)CC2)n1 | -1.22
97 | CCn1c(CN2CCC(O)(C(=O)OC)CC2)nc2c(F)cccc21 | -9.73
98 | c1coc(-c2noc(CN3CCCC(Cn4cncn4)C3)n2)c1 (configuration not stated) | -7.23
99 | Cc1ccc(C(=O)CCC(=O)N2CCC(c3nncn3C)CC2)cc1 | -9.86
100 | CCC1CN(CC(=O)N2CCC2)CCN1CCOC (configuration not stated) | -9.78
101 | Cn1ccc(C(=O)NCc2cccc(CN3CCCC3)c2)cc1=O | -3.07
102 | COc1ccccc1C1(NCc2c(C)nc3c(C)cccn23)CCCC1 | 15.2
103 | CO[C@H]1CCN(c2ncc(F)cn2)[C@@H]2CN(Cc3ccco3)C[C@H]12 | 13.5
104 | Cc1cnc(N2CCC3(CC2)CC(N(C)Cc2ccncc2)C3)nc1 | 8.73
105 | CCc1ccc(CN2Cc3nccn3CC(CN3CCOCC3)C2)o1 (configuration not stated) | -87.9
106 | Cc1nc(COC[C@@H]2CCC[C@@]23CN(C)CCO3)cs1 | -88.9
107 | COCCN1CCCC12CCN(Cc1cncn1C)CC2 | 8.52
108 | Cc1noc(C)c1CN1Cc2cn(C)nc2C(COCC2CC2)C1 (configuration not stated) | -73
109 | Cc1ccc(N2CCO[C@H]3CN(Cc4cc(C)on4)CC[C@H]3C2=O)cn1 | -72.2
110 | COc1ccc(CN)c(OC(F)F)c1 | -41.7
111 | C=c1cc(C)oc1=C1NC(c2c(C)ncc3c2CCNC3)=NO1 | -0.132
112 | NCC1CCC(C(NC(=O)c2ccccc2)c2ccccn2)CC1 (configuration not stated) | 0
